Data set [1] concerns Mus musculus. Description: The effective dose was measured by using mouse writhing assay after the compound administered subcutaneously. Type of data set: functional. The note with it: sc. The gist of the method: (§1)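 Analgesia in the mouse writhing test induced by acetic acid, with compound given subcutaneously. Salts were dissolved in distilled H₂O; free bases were dissolved by dropwise 1 N HCl and then diluted.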
(In writhing tests, fewer writhes than in controls are read as antinociception.)

For data set [2], the system named is Rattus norvegicus. Description: The Effective dose was measured by using rat tail flick assay after the compound administered intraperitoneally at a dose of 50 uM/Kg; IA means inactive at the given dose. Type of data set: functional, organism-based. (Hot-plate and tail-flick tests time the reaction to a heat stimulus.)
In data set [3] the test system is Rattus norvegicus. Description: The Effective dose was measured by using rat tail flick assay after the compound administered intraperitoneally at a dose of 7.7 umol/kg; IA means inactive at the given dose. It is filed as functional, organism-based.
In data set [4] the test system is Rattus norvegicus. Description: The %change in weight from day 0 to day 4 after administering the compound at dose of 80 (mg/kg)/day in rat. Type of data set: functional. The gist of the method:
(§2)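 Rat physical dependence liability study: drug infused at the stated mg/kg/day for 6 days, with saline-infused controls for 6 days. Body weight was recorded daily and expressed as % change from day 0 on days 1–4. Groups of 4–6 rats; values are means ±.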

The test system of data set [5] is Rattus norvegicus. Description: The %change in weight from day 0 to day1 after administering the compound at dose of 80 (mg/kg)/day in rat. It is filed as functional. The gist of the method:
as §2

The test system of data set [6] is Rattus norvegicus. Description: The %change in weight from day 0 to day 2 after administering the compound at dose of 40 (mg/kg)/day in rat. It is filed as functional. The method in brief:
as §2

Data set [7] deals with Rattus norvegicus. As to the kind of experiment: The %change in weight from day 0 to day 3 after administering the compound at dose of 80 (mg/kg)/day in rat. It is filed as functional. The method in brief: as §2
Data set [8] has as its system Rattus norvegicus. As to the kind of experiment: The %change in weight from day 0 to day 3 after administering the compound at dose of 40 (mg/kg)/day in rat. Type of data set: functional. The method in brief:
as §2

Data set [9] relates to Rattus norvegicus. Description: The %change in weight from day 0 to day 2 after administering the compound at dose of 80 (mg/kg)/day in rat. Type of data set: functional. The gist of the method:
as §2

Data set [10] relates to Rattus norvegicus. As to the kind of experiment: The %change in weight from day 0 to day1 after administering the compound at dose of 40 (mg/kg)/day in rat. It is filed as functional. The method in brief: as §2
The subject of data set [11] is Rattus norvegicus. As to the kind of experiment: The %change in weight from day 0 to day 4 after administering the compound at dose of 40 (mg/kg)/day in rat. It is filed as functional. The method in brief:
as §2

In data set [12] the test system is Mus musculus. As to the kind of experiment: The Effective dose was measured by using mouse writhing assay after the compound administered subcutaneously at a dose of 50 umol/kg; IA means inactive at the given dose. It is filed as functional, organism-based. The gist of the method:
as §1

Data set [13] has as its system Rattus norvegicus. Description: The effective dose was measured by using rat tail flick assay after the compound administered intraperitoneally. It is filed as functional. The note with it: ip.
The test system of data set [14] is Rattus norvegicus. Description: The Effective dose was measured by using rat tail flick assay after the compound administered subcutaneously at a dose of 28 umol/kg; IA means inactive at the given dose. It is filed as functional, organism-based. The method in brief: (§3)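 Agonist activity in the rat heat-stimulus tail-flick test. Drug was given subcutaneously and rats were tested 20 min after dosing. Salts were dissolved in distilled H₂O; free bases were dissolved with dropwise 1 N HCl and then diluted. ED₅₀ or inactivity/lethality recorded at the dose indicated.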

Data set [15] deals with Rattus norvegicus. As to the kind of experiment: The Effective dose was measured by using rat tail flick assay after the compound administered intraperitoneally at a dose of 9 umol/kg; IA means inactive at the given dose. It is filed as functional, organism-based.
In data set [16] the test system is Rattus norvegicus. Description: The Effective dose was measured by using rat tail flick assay after the compound administered intraperitoneally at a dose of 50 umol/kg; IA means inactive at the given dose. It is filed as functional, organism-based.
For data set [17], the system named is Rattus norvegicus. Description: The Effective dose was measured by using rat tail flick assay after the compound administered subcutaneously; lethal at the given dose. Particulars: in vivo, sc. It is filed as organism-based. The method in brief: as §3
Data set [18] relates to Rattus norvegicus. As to the kind of experiment: The Effective dose was measured by using rat tail flick assay after the compound administered intraperitoneally at a dose of 30 umol/kg; IA means inactive at the given dose. Type of data set: functional, organism-based.
The subject of data set [19] is Mus musculus. Description: The Effective dose was measured by using mouse writhing assay after the compound administered subcutaneously at a dose of 75 umol/kg; IA means inactive at the given dose. It is filed as functional, organism-based. The gist of the method: as §1

Active and inactive are the calls of the source. The calls are words filed in the database; no cut-off is given here.

On to `CCC[C@H]1CC(=O)CC23CCN(CC4CCC4)C(Cc4ccc(OC)cc42)[C@H]13` (stereo partly specified), for which, in the data set with Mus musculus [1], the ED50 was 34 µmol/kg. For the same compound, in the data set with Rattus norvegicus [2], the ED50 entry was “inactive”.

Consider `CCC1CCCC23CCN(CC4CCC4)C(Cc4ccc(OC)cc42)[C@H]13` (stereo partly specified), for which the ED50 entry in the data set with Rattus norvegicus [3] is “inactive”. This compound also came in with an ED50 with Mus musculus [1] above 25 µmol/kg.

Take `C[C@H]1CC(=O)CC23CCN(CC4CCC4)C(Cc4ccc(O)cc42)[C@H]13.O=C(O)C(O)C(O)C(=O)O` (stereo partly specified): the Change in the data set on Rattus norvegicus [4] was 9.5%; in the data set on Rattus norvegicus [5], 1.7%; with Rattus norvegicus [6], 2%; in the data set on Rattus norvegicus [7] it was 5.3%; in the data set with Rattus norvegicus [8] it was 6.1%; with Rattus norvegicus [9] it was 3.1%. For the same compound, the Change in the data set on Rattus norvegicus [10] is on record as 1.2%; in the data set on Rattus norvegicus [11], 9.6%.

Regarding `CC[C@H]1CC(=O)CC23CCN(CC4CC4)C(Cc4ccc(O)cc42)[C@H]13` (stereo partly specified), the ED50 entry in the data set with Mus musculus [12] is “inactive”. Also, in the data set with Rattus norvegicus [13], the ED50 is 4.7 µmol/kg.

In the case of `CCC[C@@H]1CC(=O)CC23CCN(C)C(Cc4ccc(OC)cc42)[C@@H]13` (stereo partly specified), in the data set on Rattus norvegicus [14], the ED50 entry is “inactive”. In the data set on Mus musculus [1], this compound came in with an ED50 of 55 µmol/kg.

Take `CCC1CCCC23CCN(CC4CCC4)C(Cc4ccc(O)cc42)[C@H]13` (stereo partly specified): in the data set on Rattus norvegicus [15], the ED50 entry was “inactive”. This compound also had an ED50 in the data set on Mus musculus [1] above 25 µmol/kg.

For the compound `CC[C@H]1CC(=O)CC23CCN(CC4CCC4)C(Cc4ccc(OC)cc42)[C@H]13` (stereo partly specified), the ED50 result with Rattus norvegicus [16] was “inactive”. In the data set on Mus musculus [1], this compound yielded an ED50 of 14.2 µmol/kg.

With `COc1ccc2c(c1)C13CCN(C)C(C2)[C@H]1[C@H](C)CC(=O)C3` (stereo partly specified), the ED50 in the data set on Mus musculus [1] was 2.65 µmol/kg; in the data set with Rattus norvegicus [17], 9 µM/kg.

`COc1ccc2c(c1)C13CCN(CC4CCC4)C(C2)[C@H]1CCC(=O)C3` (stereo partly specified): the ED50 entry in the data set on Rattus norvegicus [18] was “inactive”. The same compound had an ED50 in the data set on Mus musculus [1] of 20.3 µmol/kg.

Regarding `CC[C@@H]1CC(=O)CC23CCN(CC4CCC4)C(Cc4ccc(OC)cc42)[C@@H]13` (stereo partly specified), the ED50 in the data set on Rattus norvegicus [13] was above 25 µmol/kg. For the same compound, the ED50 entry in the data set on Mus musculus [19] is “inactive”.

For the origin of these results see ChEMBL document CHEMBL1121388, “Analgesic narcotic antagonists. 2. 8-Alkymorphinan-6-ones” (J Med Chem, 1980).
